For one compound, Activity results are on record in ChEMBL document CHEMBL1154427, “Impact of dual infections on chemotherapeutic efficacy in BALB/c mice infected with major genotypes of Trypanosoma cruzi” (2007).

What all share (type): functional
Test [1] concerns Trypanosoma cruzi. Briefly: Antimicrobial activity against Trypanosoma cruzi infected in BALB/c mouse assessed as parasitemia remaining in fresh blood. The procedure, abridged: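 Tail-vein blood examined daily by light microscopy for living trypomastigotes up to day 60 after infection.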
Test [2] has as its system Trypanosoma cruzi. Briefly: Antimicrobial activity against Trypanosoma cruzi infected in BALB/c mouse assessed as parasitemia remaining in hemoculture. The procedure, abridged:
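Orbital sinus blood taken 30 days after treatment was inoculated into 3 ml LIT medium and kept at 28°C. Tubes were checked for parasites at days 30, 60, 90 and 120 of culture.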

The subject of test [3] is Trypanosoma cruzi. Briefly: Antimicrobial activity against Trypanosoma cruzi genotype 19 and genotype 39 dually infected in BALB/c mouse assessed as cure rate. Put shortly: (§1)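 Mice counted cured when fresh blood examination, hemoculture, blood PCR, ELISA and FC-ALTA were all negative. Mice negative by parasitology and FC-ALTA but positive by ELISA were counted as dissociated and also cured. Observed cure rate per group = cured animals / total infected treated animals × 100. Each genotype combination was run in replicate batches.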

Test [4] concerns Trypanosoma cruzi. Briefly: Antimicrobial activity against Trypanosoma cruzi infected in BALB/c mouse assessed as parasitemia remaining by PCR method. The procedure, abridged: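 Orbital sinus blood taken 30 days after treatment into 6 M guanidine–0.2 M EDTA (pH 8.0), 1:2, and kept at room temperature. PCR used primers S35/S36 with 3.5 mM MgCl2: 5 min at 94°C, then 35 cycles of 95°C/65°C/72°C for 1 min each, then 10 min final extension. Products were resolved on 6% polyacrylamide with silver staining.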

Test [5] relates to Trypanosoma cruzi. Briefly: Antimicrobial activity against Trypanosoma cruzi infected in BALB/c mouse assessed as parasitemia remaining by ELISA. Put shortly: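 Conventional ELISA on sera taken 2 and 3 months after treatment and stored at –20°C. Sera were tested at 1:80 in PBS against an alkaline-extract antigen of Y strain parasites grown to exponential phase in LIT medium. Bound antibody was detected with peroxidase anti-mouse IgG and read at 490 nm. Per-plate cutoff = mean of 10 negative sera + 2 SD.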
Background: ELISA stands for enzyme-linked immunosorbent assay.

The subject of test [6] is Trypanosoma cruzi. Briefly: Antimicrobial activity against Trypanosoma cruzi genotype 19 and genotype 32 dually infected in BALB/c mouse assessed as cure rate. Put shortly:
as §1

Test [7] deals with Trypanosoma cruzi. Briefly: Antimicrobial activity against Trypanosoma cruzi infected in BALB/c mouse assessed as parasitemia remaining by FC-ALTA. The procedure, abridged: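 Flow cytometric detection of antibodies to live trypomastigotes, microplate format, on sera taken 3 months after treatment and diluted 1:1,500. IgG was detected with FITC-labelled goat anti-mouse IgG. Read-out was percentage of positive fluorescent parasites, relative to a conjugate-only control; >20% was scored positive. Positive and negative controls ran in each batch.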

Test [8] concerns Trypanosoma cruzi. Briefly: Antimicrobial activity against Trypanosoma cruzi 1 infected in BALB/c mouse assessed as cure rate. The procedure, abridged: as §1
The subject of test [9] is Trypanosoma cruzi. Briefly: Antimicrobial activity against Trypanosoma cruzi infected in BALB/c mouse assessed as cure rate. Put shortly: as §1
Test [10] relates to Trypanosoma cruzi. Briefly: Antimicrobial activity against Trypanosoma cruzi 2 infected in BALB/c mouse assessed as cure rate. Put shortly: as §1
The test system of test [11] is Trypanosoma cruzi. Briefly: Antimicrobial activity against Trypanosoma cruzi and Trypanosoma cruzi 2 dually infected in BALB/c mouse assessed as cure rate. Put shortly: as §1
Test [12] concerns Trypanosoma cruzi. Briefly: Antimicrobial activity against Trypanosoma cruzi 1 and Trypanosoma cruzi 2 dually infected in BALB/c mouse assessed as cure rate. Put shortly: as §1
Test [13] relates to Trypanosoma cruzi. Briefly: Antimicrobial activity against Trypanosoma cruzi 1 and Trypanosoma cruzi dually infected in BALB/c mouse assessed as cure rate. Put shortly:
as §1

Test [14] has as its system Trypanosoma cruzi. Briefly: Antimicrobial activity against Trypanosoma cruzi 1 dually infected in BALB/c mouse assessed as cure rate. The procedure, abridged: as §1
Test [15] relates to Trypanosoma cruzi. Briefly: Antimicrobial activity against Trypanosoma cruzi genotype 20 infected in BALB/c mouse assessed as cure rate. The procedure, abridged:
as §1

Test [16] has as its system Trypanosoma cruzi. Briefly: Antimicrobial activity against Trypanosoma cruzi genotype 19 infected in BALB/c mouse assessed as cure rate. Put shortly:
as §1

In test [17] the test system is Trypanosoma cruzi. Briefly: Antimicrobial activity against Trypanosoma cruzi genotype 32 infected in BALB/c mouse assessed as cure rate. Put shortly:
as §1

Test [18] relates to Trypanosoma cruzi. Briefly: Antimicrobial activity against Trypanosoma cruzi genotype 39 infected in BALB/c mouse assessed as cure rate. Put shortly: as §1
In test [19] the test system is Trypanosoma cruzi. Briefly: Antimicrobial activity against Trypanosoma cruzi genotype 20 and genotype 19 dually infected in BALB/c mouse assessed as cure rate. The procedure, abridged:
as §1

The test system of test [20] is Trypanosoma cruzi. Briefly: Antimicrobial activity against Trypanosoma cruzi genotype 39 and genotype 32 dually infected in BALB/c mouse assessed as cure rate. Put shortly:
as §1

In test [21] the test system is Trypanosoma cruzi. Briefly: Antimicrobial activity against Trypanosoma cruzi OPS21 cl11 and Trypanosoma cruzi MAS cl11 dually infected in BALB/c mouse assessed as cure rate. Put shortly: as §1
Test [22] deals with Trypanosoma cruzi. Briefly: Antimicrobial activity against Trypanosoma cruzi Bug2148 cl1 and Trypanosoma cruzi MAS cl11 dually infected in BALB/c mouse assessed as cure rate. The procedure, abridged:
as §1

As for `O=C(Cn1ccnc1[N+](=O)[O-])NCc1ccccc1` [BENZNIDAZOLE], the Activity with Trypanosoma cruzi [1] amounted to 19.8%; in the test with Trypanosoma cruzi [2], 79.3%; with Trypanosoma cruzi [3] it was 25.9%; with Trypanosoma cruzi [4] it was 93%; in the test on Trypanosoma cruzi [5], 96.4%; in the test with Trypanosoma cruzi [6], 22.7%. For the same compound, the Activity in the test on Trypanosoma cruzi [7] stood at 99%; with Trypanosoma cruzi [8] it was 35.4%; with Trypanosoma cruzi [9] it was 54.4%; in the test on Trypanosoma cruzi [10] it was 70%; in the test with Trypanosoma cruzi [11], 59.1%; in the test on Trypanosoma cruzi [12], 17.4%. For the same compound, the Activity with Trypanosoma cruzi [13] was 24%; with Trypanosoma cruzi [14] it was below 33%; in the test with Trypanosoma cruzi [15], 0%; in the test with Trypanosoma cruzi [16], 70%; in the test with Trypanosoma cruzi [17], 70%; in the test with Trypanosoma cruzi [18], 50%. In addition, the Activity in the test on Trypanosoma cruzi [19] turned out to be 0%; with Trypanosoma cruzi [20] it was 59.1%; in the test on Trypanosoma cruzi [21], 14.3%; with Trypanosoma cruzi [22], 83.3%.
